# Measurements taken from ChEMBL document CHEMBL4689842, “EUbOPEN Chemogenomics Library wave 1” (2021).
# Several values for one entry are separate records, joined by “and”; a condition that tells them apart may be missing. Identical values can stand only once.
# Tested on: U2OS
# Assay: Multiplex assay against U2OS
# Type: toxicity, cell-based
# Conditions: human
# Method in brief: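 With compound added, live cells were imaged on a CQ1 microscope at 37°C and 5% CO2; staining with Hoechst33342, BioTracker Green Microtubule Cytoskeleton Dye, MitoTracker Red and Annexin V Alexa Fluor 680 had been done at seeding. The CellPathfinder machine-learning gating scheme split cells into Hoechst high-intensity objects or normal cells, normal cells into healthy, pyknosed or fragmented nuclei, and pyknosed cells into mitotic or apoptotic. The tubulin, mitochondrial-mass and membrane-permeability phenotypes are per cents of healthy-nucleus cells.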
# [1] = 12 h, 1 µM, compound concentration 1 uM, replicate 1
# [2] = 12 h, 1 µM, compound concentration 1 uM, replicate 2
# [3] = 12 h, 10 µM, compound concentration 10 uM, replicate 1
# [4] = 12 h, 10 µM, compound concentration 10 uM, replicate 2
# [5] = 24 h, 1 µM, compound concentration 1 uM, replicate 1
# [6] = 24 h, 1 µM, compound concentration 1 uM, replicate 2
# [7] = 24 h, 10 µM, compound concentration 10 uM, replicate 1
# [8] = 24 h, 10 µM, compound concentration 10 uM, replicate 2
# [9] = 48 h, 10 µM, compound concentration 10 uM, replicate 1
# [10] = 48 h, 10 µM, compound concentration 10 uM, replicate 2
smiles,measurement,setting,value
C[C@@]1(C(=O)Nc2ccc(F)nc2)CCCN1c1nc(Nc2cc(C3CC3)n[nH]2)c2cccn2n1 [BMS-754807],Population Apoptotic (%),[1],25%
same,Population Fragmented Nuclei (%),[1],8%
same,Population Healthy Nuclei (%),[1],75%
same,Population Hoechst High Intensity Objects (%),[1],4%
same,Population Membrane Permeable-Phenotype (%),[1],61%
same,Population Mitochondria Different-Phenotype (%),[1],10%
same,Population Mitotic Cells (%),[1],74%
same,Population Normal (%),[1],95%
same,Population Pyknosed Nuclei (%),[1],15%
same,Population Tubulin-Different-Phenotype (%),[1],78%
same,Total Cell Count,[1],181
same,Population Apoptotic (%),[2],16%
same,Population Fragmented Nuclei (%),[2],36%
same,Population Healthy Nuclei (%),[2],56%
same,Population Hoechst High Intensity Objects (%),[2],27%
same,Population Membrane Permeable-Phenotype (%),[2],45%
same,Population Mitochondria Different-Phenotype (%),[2],25%
same,Population Mitotic Cells (%),[2],83%
same,Population Normal (%),[2],72%
same,Population Pyknosed Nuclei (%),[2],7%
same,Population Tubulin-Different-Phenotype (%),[2],62%
same,Total Cell Count,[2],117
same,Population Apoptotic (%),[3],41% and 56%
same,Population Fragmented Nuclei (%),[3],10% and 4%
same,Population Healthy Nuclei (%),[3],65% and 86%
same,Population Hoechst High Intensity Objects (%),[3],6% and 2%
same,Population Membrane Permeable-Phenotype (%),[3],6% and 9%
same,Population Mitochondria Different-Phenotype (%),[3],71% and 27%
same,Population Mitotic Cells (%),[3],58% and 43%
same,Population Normal (%),[3],93% and 97%
same,Population Pyknosed Nuclei (%),[3],24% and 8%
same,Total Cell Count,[3],191 and 183
same,Population Apoptotic (%),[4],33%
same,Population Fragmented Nuclei (%),[4],15% and 11%
same,Population Healthy Nuclei (%),[4],58% and 80%
same,Population Hoechst High Intensity Objects (%),[4],13% and 9%
same,Population Membrane Permeable-Phenotype (%),[4],22% and 16%
same,Population Mitochondria Different-Phenotype (%),[4],70% and 40%
same,Population Mitotic Cells (%),[4],66%
same,Population Normal (%),[4],86% and 90%
same,Total Cell Count,[4],53 and 85
same,Population Apoptotic (%),[5],38%
same,Population Fragmented Nuclei (%),[5],15%
same,Population Healthy Nuclei (%),[5],60%
same,Population Hoechst High Intensity Objects (%),[5],4%
same,Population Membrane Permeable-Phenotype (%),[5],63%
same,Population Mitochondria Different-Phenotype (%),[5],32%
same,Population Mitotic Cells (%),[5],61%
same,Population Normal (%),[5],95%
same,Population Pyknosed Nuclei (%),[5],24%
same,Population Tubulin-Different-Phenotype (%),[5],78%
same,Total Cell Count,[5],181
same,Population Apoptotic (%),[6],40%
same,Population Fragmented Nuclei (%),[6],41%
same,Population Healthy Nuclei (%),[6],47%
same,Population Hoechst High Intensity Objects (%),[6],20%
same,Population Membrane Permeable-Phenotype (%),[6],41%
same,Population Mitochondria Different-Phenotype (%),[6],30%
same,Population Mitotic Cells (%),[6],60%
same,Population Normal (%),[6],79%
same,Population Pyknosed Nuclei (%),[6],10%
same,Population Tubulin-Different-Phenotype (%),[6],51%
same,Total Cell Count,[6],114
same,Population Apoptotic (%),[7],28% and 49%
same,Population Fragmented Nuclei (%),[7],11% and 15%
same,Population Healthy Nuclei (%),[7],76% and 54%
same,Population Hoechst High Intensity Objects (%),[7],5% and 8%
same,Population Membrane Permeable-Phenotype (%),[7],11% and 8%
same,Population Mitochondria Different-Phenotype (%),[7],51% and 74%
same,Population Mitotic Cells (%),[7],71% and 50%
same,Population Normal (%),[7],94% and 91%
same,Population Pyknosed Nuclei (%),[7],11% and 30%
same,Total Cell Count,[7],187 and 184
same,Population Fragmented Nuclei (%),[8],17% and 12%
same,Population Healthy Nuclei (%),[8],47% and 74%
same,Population Hoechst High Intensity Objects (%),[8],9% and 11%
same,Population Membrane Permeable-Phenotype (%),[8],22%
same,Population Mitochondria Different-Phenotype (%),[8],59% and 45%
same,Population Mitotic Cells (%),[8],62% and 90%
same,Population Normal (%),[8],90% and 88%
same,Population Pyknosed Nuclei (%),[8],34% and 12%
same,Population Tubulin-Different-Phenotype (%),[8],77% and 28%
same,Total Cell Count,[8],51 and 89
same,Population Apoptotic (%),[9],72%
same,Population Fragmented Nuclei (%),[9],26%
same,Population Healthy Nuclei (%),[9],21%
same,Population Hoechst High Intensity Objects (%),[9],11%
same,Population Membrane Permeable-Phenotype (%),[9],13%
same,Population Mitochondria Different-Phenotype (%),[9],75%
same,Population Mitotic Cells (%),[9],27%
same,Population Normal (%),[9],88%
same,Population Pyknosed Nuclei (%),[9],52%
same,Population Tubulin-Different-Phenotype (%),[9],88%
same,Total Cell Count,[9],193
same,Population Apoptotic (%),[10],66%
same,Population Fragmented Nuclei (%),[10],25%
same,Population Healthy Nuclei (%),[10],30%
same,Population Hoechst High Intensity Objects (%),[10],20%
same,Population Membrane Permeable-Phenotype (%),[10],91%
same,Population Mitochondria Different-Phenotype (%),[10],83%
same,Population Mitotic Cells (%),[10],33%
same,Population Normal (%),[10],80%
same,Population Pyknosed Nuclei (%),[10],45%
same,Population Tubulin-Different-Phenotype (%),[10],91%
same,Total Cell Count,[10],50
C=CC(=O)Nc1cc2c(Nc3ccc(F)c(Cl)c3)ncnc2cc1OCCCN1CCOCC1.Cl.Cl [CANERTINIB DIHYDROCHLORIDE],Population Apoptotic (%),[1],91%
same,Population Fragmented Nuclei (%),[1],16%
same,Population Healthy Nuclei (%),[1],0%
same,Population Hoechst High Intensity Objects (%),[1],5%
same,Population Membrane Permeable-Phenotype (%),[1],0%
same,Population Mitochondria Different-Phenotype (%),[1],100%
same,Population Mitotic Cells (%),[1],8%
same,Population Normal (%),[1],94%
same,Population Pyknosed Nuclei (%),[1],83%
same,Population Tubulin-Different-Phenotype (%),[1],100%
same,Total Cell Count,[1],137
same,Population Apoptotic (%),[2],95%
same,Population Fragmented Nuclei (%),[2],10%
same,Population Healthy Nuclei (%),[2],4%
same,Population Hoechst High Intensity Objects (%),[2],20%
same,Population Membrane Permeable-Phenotype (%),[2],100%
same,Population Mitotic Cells (%),[2],5%
same,Population Normal (%),[2],79%
same,Population Pyknosed Nuclei (%),[2],85%
same,Total Cell Count,[2],88
same,Population Apoptotic (%),[3],22%
same,Population Fragmented Nuclei (%),[3],5%
same,Population Healthy Nuclei (%),[3],87%
same,Population Hoechst High Intensity Objects (%),[3],2%
same,Population Membrane Permeable-Phenotype (%),[3],38%
same,Population Mitochondria Different-Phenotype (%),[3],11%
same,Population Mitotic Cells (%),[3],77%
same,Population Normal (%),[3],97%
same,Population Pyknosed Nuclei (%),[3],6%
same,Population Tubulin-Different-Phenotype (%),[3],17%
same,Total Cell Count,[3],142
same,Population Apoptotic (%),[4],33%
same,Population Fragmented Nuclei (%),[4],12%
same,Population Healthy Nuclei (%),[4],81%
same,Population Hoechst High Intensity Objects (%),[4],10%
same,Population Membrane Permeable-Phenotype (%),[4],24%
same,Population Mitochondria Different-Phenotype (%),[4],22%
same,Population Mitotic Cells (%),[4],66%
same,Population Normal (%),[4],89%
same,Population Pyknosed Nuclei (%),[4],5%
same,Population Tubulin-Different-Phenotype (%),[4],14%
same,Total Cell Count,[4],122
same,Population Apoptotic (%),[5],99%
same,Population Fragmented Nuclei (%),[5],8%
same,Population Healthy Nuclei (%),[5],4%
same,Population Hoechst High Intensity Objects (%),[5],13%
same,Population Membrane Permeable-Phenotype (%),[5],100%
same,Population Mitochondria Different-Phenotype (%),[5],100%
same,Population Mitotic Cells (%),[5],0%
same,Population Normal (%),[5],86%
same,Population Pyknosed Nuclei (%),[5],87%
same,Population Tubulin-Different-Phenotype (%),[5],100%
same,Total Cell Count,[5],137
same,Population Apoptotic (%),[6],100%
same,Population Fragmented Nuclei (%),[6],14%
same,Population Healthy Nuclei (%),[6],5%
same,Population Hoechst High Intensity Objects (%),[6],21%
same,Population Normal (%),[6],78%
same,Population Pyknosed Nuclei (%),[6],79%
same,Total Cell Count,[6],85
same,Population Apoptotic (%),[7],70%
same,Population Fragmented Nuclei (%),[7],5%
same,Population Hoechst High Intensity Objects (%),[7],3%
same,Population Mitochondria Different-Phenotype (%),[7],11%
same,Population Mitotic Cells (%),[7],29%
same,Population Normal (%),[7],96%
same,Population Pyknosed Nuclei (%),[7],9%
same,Population Tubulin-Different-Phenotype (%),[7],9%
same,Total Cell Count,[7],186
same,Population Apoptotic (%),[8],42%
same,Population Fragmented Nuclei (%),[8],9%
same,Population Healthy Nuclei (%),[8],84%
same,Population Hoechst High Intensity Objects (%),[8],8%
same,Population Membrane Permeable-Phenotype (%),[8],20%
same,Population Mitochondria Different-Phenotype (%),[8],23%
same,Population Mitotic Cells (%),[8],57%
same,Population Normal (%),[8],91%
same,Population Pyknosed Nuclei (%),[8],5%
same,Population Tubulin-Different-Phenotype (%),[8],19%
same,Total Cell Count,[8],135
